In experiment [1] the target is 0P-ERK2 mutant that was binding competent only at the DEJL-site. Conditions: full-length Elk1 protein and 0P-ERK2 mutant binding competent only at the DEJL-site; cited from earlier work.
Experiment [2] concerns the target T1, 0P-ERK2 (inactive ERK2) (Rattus norvegicus, UniProt P63086). Kind of experiment: NMR. The class given is binding.
In experiment [3] the target is T2, 2P-ERK2 (active ERK2) (Rattus norvegicus, UniProt P63086). Kind of experiment: NMR. The class given is binding.
Experiment [4] addresses T1, 0P-ERK2 (inactive ERK2). As to the kind of experiment: NMR. It counts as binding. Conditions: estimated, slow/intermediate exchange prevented accurate determination. The procedure, abridged:
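Unphosphorylated ERK2 from E. coli BL21(DE3), ILV-methyl-labeled in a protonated background, ~0.26 mM in 50 mM Tris pH 7.4, 150 mM NaCl, 5 mM MgSO4, 0.1 mM EDTA, 5 mM DTT, 99% D2O, 2.5% glycerol. AMP-PNP titrated at 0, 0.1, 0.2, 0.3, 1.0, 2.1, 4.2 mM; 5 h 2D TROSY-HMQC per point, 25 °C, 800 MHz; combined methyl CSP (1H, 0.25×13C).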

Experiment [5] concerns the target T2, 2P-ERK2 (active ERK2). Kind of experiment: NMR. It counts as binding. The settings on record: estimated, slow/intermediate exchange prevented accurate determination.
In experiment [6] the target is 0P-p38α. Conditions: read-out: binding affinity of ATP; cited from earlier work.
The subject of experiment [7] is 2P-p38α. The settings on record: cited from earlier work.
The test system of experiment [8] is Tyr-185 phosphorylated (pY) ERK2. Conditions: formation of the ternary MBP-bound complex of pY ERK2; cited from earlier work.
The target in experiment [9] is Elk1F peptide DEF-site peptide (Homo sapiens) (UniProt P19419). Conditions: cited from earlier work.

Where two headings read alike, the source gives them in different places. Where a SMILES comes first, the peptide text is derived from it.

In the case of “full-length Elk1 protein: full-length transcription factor Elk1, a substrate of ERK2”, in [1], the Kd was 5 µM.
Regarding `CC(C)C[C@H](NC(=O)[C@H](CO)NC(=O)[C@@H]1CCCN1C(=O)[C@H](CO)NC(=O)[C@H](CC(C)C)NC(=O)[C@@H]1CCCN1C(=O)[C@H](CC(C)C)NC(=O)[C@H](CCC(=O)O)NC(=O)[C@H](CC(C)C)NC(=O)[C@H](CC(=O)O)NC(=O)[C@H](CCCNC(=N)N)NC(=O)[C@@H]1CCCN1C(=O)[C@H](CCCCN)NC(=O)[C@H](CCCNC(=N)N)NC(=O)CNC(=O)[C@H](CCCCN)NC(=O)[C@@H](N)CCC(N)=O)C(=O)O` [Elk1D] (H-QKGRKPRDLELPLSPSL-OH), the values for the Kd in [2] and in experiment [3] were 10 ± 1 µM and 30 ± 3 µM, respectively.
Take `Nc1ncnc2c1ncn2[C@@H]1O[C@H](COP(=O)(O)OP(=O)(O)NP(=O)(O)O)[C@@H](O)[C@H]1O` [AMP-PNP, adenosine 5′-(β,γ-imido)triphosphate]: the Kd in [4] and in [5] was 200 to 500 µM each time.
As for `Nc1ncnc2c1ncn2[C@@H]1O[C@H](COP(=O)(O)OP(=O)(O)OP(=O)(O)O)[C@@H](O)[C@H]1O` [ATP], the Kd in experiment [6] is over 15000 µM; in experiment [7] (read-out: binding affinity of ATP, 2P-p38α) it was 430 µM. Also, the “increase in the binding affinity of ATP upon phosphorylation” value in experiment [7] (2P-p38α versus 0P-p38α) is on record as over 30 fold. In [8], the “koff, ATP” value is 0.5 s⁻¹.
As to ERK2 (2P-ERK2) (from UniProt P63086), the Kd in experiment [9] is 8 µM.

The values are drawn from article PMC4943881 (Biochemistry, 2015).
